Assay results as given in publication PMC9444296 (Investigative Radiology, 2022).
Read-outs that look alike come from different tables or passages of the source.

What was measured:
[1] = system: GABAA; assay: SAFETYscan E/IC50 assay, GABAA; type: biochemical; conditions: concentration range 0.005 to 100 μM
Procedure, shortened: (§1)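 Contract-laboratory in vitro panel of 78 targets, run in agonist and/or antagonist modes under provider SOPs over 0.005 to 100 μM. Panel formats included enzyme fragment complementation, FLIPR-based cellular assays, kinase binding and enzymatic assays.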

[2] = system: bone marrow of ICR mice; assay: Micronucleus assay in ICR mice; type: in vivo, mouse; conditions: ICR mice, 1.39, 0.70, and 0.35 mmol/kg/d for 2 days
Procedure, shortened: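 Male ICR mice, 32 in total, were dosed once daily for 2 days: vehicle, 500 or 1000 mg/kg/d (6 per group) or 2000 mg/kg/d (8 mice). Cyclophosphamide monohydrate served as positive control. Bone marrow was collected about 22.5 h after the final dose and scored for micronuclei and for polychromatic to total erythrocytes.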

[3] = biological target: OATP1B3 (Homo sapiens, UniProt Q9NPD5); assay: OATP1B3 inhibition, HEK293 cells; type: in vitro ADME; conditions: 1, 5, 10, 50, and 100 μM
Chain of OATP1B3 (Q9NPD5 whole entry): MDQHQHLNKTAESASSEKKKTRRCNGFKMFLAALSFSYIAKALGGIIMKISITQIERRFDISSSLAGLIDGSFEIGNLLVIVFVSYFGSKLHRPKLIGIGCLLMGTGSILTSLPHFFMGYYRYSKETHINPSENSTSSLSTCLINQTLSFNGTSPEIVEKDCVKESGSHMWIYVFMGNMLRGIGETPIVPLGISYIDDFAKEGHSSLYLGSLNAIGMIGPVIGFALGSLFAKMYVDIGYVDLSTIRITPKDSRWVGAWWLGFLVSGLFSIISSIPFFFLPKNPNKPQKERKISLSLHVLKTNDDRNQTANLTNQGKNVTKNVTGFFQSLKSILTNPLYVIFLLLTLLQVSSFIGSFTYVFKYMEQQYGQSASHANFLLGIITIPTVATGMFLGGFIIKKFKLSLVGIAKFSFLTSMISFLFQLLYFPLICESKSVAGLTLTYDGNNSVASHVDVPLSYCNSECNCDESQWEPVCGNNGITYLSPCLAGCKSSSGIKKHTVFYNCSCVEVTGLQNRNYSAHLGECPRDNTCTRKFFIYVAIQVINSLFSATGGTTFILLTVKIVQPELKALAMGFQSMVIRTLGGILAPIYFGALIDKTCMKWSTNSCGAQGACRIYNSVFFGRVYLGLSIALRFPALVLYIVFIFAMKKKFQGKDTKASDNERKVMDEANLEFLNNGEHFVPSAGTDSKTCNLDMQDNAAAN

[4] = Metabolic stability in SD rat hepatocytes; type: in vitro ADME; conditions: 2 hours of incubation, LC-MS/MS
[5] = Metabolic stability in cynomolgus monkey hepatocytes; type: in vitro ADME; conditions: 2 hours of incubation, LC-MS/MS
[6] = Plasma stability, human plasma; type: in vitro ADME; conditions: 0.5 mM, 37°C, HPLC; for average remaining percentage of intact MT218: n = 2
Procedure, shortened: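 Test compound at 0.5 mM was incubated in human, rat or dog plasma at 37°C for up to 48 h, with PBS as control. Samples were mixed with methanol, centrifuged, and the intact compound was quantified by analytical reversed-phase (C18) HPLC.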

[7] = biological target: CYP2C19 (Homo sapiens, UniProt P33261); assay: CYP2C19 inhibition in human liver microsomes; type: in vitro ADME; conditions: 0.01, 0.1, 1, 10, and 100 μM, pooled human liver microsomes 0.5 mg/mL
Chain of CYP2C19 (P33261 whole entry): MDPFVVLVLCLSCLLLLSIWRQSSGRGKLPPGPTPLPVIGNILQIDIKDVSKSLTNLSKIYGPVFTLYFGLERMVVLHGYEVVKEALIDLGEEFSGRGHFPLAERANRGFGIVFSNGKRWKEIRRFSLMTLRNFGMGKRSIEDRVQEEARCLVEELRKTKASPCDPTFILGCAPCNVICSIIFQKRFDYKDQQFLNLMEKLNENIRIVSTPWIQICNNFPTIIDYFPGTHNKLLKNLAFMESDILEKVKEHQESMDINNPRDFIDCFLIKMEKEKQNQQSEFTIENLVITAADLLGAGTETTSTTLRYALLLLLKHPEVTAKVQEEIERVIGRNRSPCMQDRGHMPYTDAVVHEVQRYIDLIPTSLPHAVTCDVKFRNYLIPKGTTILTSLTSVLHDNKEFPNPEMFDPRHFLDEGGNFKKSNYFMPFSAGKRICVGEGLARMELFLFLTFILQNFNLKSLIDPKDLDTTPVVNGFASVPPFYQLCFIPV

[8] = Metabolic stability in beagle dog hepatocytes; type: in vitro ADME; conditions: 2 hours of incubation, LC-MS/MS
[9] = biological target: OAT1 (Homo sapiens, UniProt Q4U2R8); assay: OAT1 inhibition, HEK293 cells; type: in vitro ADME; conditions: 1, 5, 10, 50, and 100 μM
Chain of OAT1 (Q4U2R8 whole entry): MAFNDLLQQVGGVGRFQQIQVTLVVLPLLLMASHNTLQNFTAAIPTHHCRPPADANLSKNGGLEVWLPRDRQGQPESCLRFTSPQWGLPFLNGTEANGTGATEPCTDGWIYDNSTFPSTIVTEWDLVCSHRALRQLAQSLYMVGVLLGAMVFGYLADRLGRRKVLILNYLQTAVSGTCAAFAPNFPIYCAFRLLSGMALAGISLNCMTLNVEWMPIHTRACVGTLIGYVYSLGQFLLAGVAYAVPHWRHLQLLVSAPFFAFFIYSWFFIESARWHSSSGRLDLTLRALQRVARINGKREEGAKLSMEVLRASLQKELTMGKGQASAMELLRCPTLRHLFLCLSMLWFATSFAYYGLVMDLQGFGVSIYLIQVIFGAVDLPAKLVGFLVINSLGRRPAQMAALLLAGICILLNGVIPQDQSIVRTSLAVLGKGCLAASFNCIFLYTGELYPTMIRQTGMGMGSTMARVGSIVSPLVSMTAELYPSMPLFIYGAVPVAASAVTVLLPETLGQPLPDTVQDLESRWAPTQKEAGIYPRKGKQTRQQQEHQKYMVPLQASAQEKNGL

[10] = biological target: OPRD1 (Homo sapiens, UniProt P41143); assay: SAFETYscan E/IC50 assay, OPRD1; type: biochemical; conditions: concentration range 0.005 to 100 μM
Chain of OPRD1 (P41143 whole entry): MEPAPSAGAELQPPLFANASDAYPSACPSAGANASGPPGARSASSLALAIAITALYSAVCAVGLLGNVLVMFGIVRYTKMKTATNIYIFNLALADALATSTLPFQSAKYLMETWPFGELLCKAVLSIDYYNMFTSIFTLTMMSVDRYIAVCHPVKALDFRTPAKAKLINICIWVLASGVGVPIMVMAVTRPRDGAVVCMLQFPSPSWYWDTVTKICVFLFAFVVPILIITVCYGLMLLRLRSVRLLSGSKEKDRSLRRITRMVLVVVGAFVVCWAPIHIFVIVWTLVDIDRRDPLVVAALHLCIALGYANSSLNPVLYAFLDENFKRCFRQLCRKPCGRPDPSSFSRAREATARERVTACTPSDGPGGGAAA
Procedure, shortened: as §1

[11] = biological target: hERG (Homo sapiens, UniProt Q12809); conditions: HEK293, whole-cell patch clamp
Chain of hERG (Q12809 whole entry): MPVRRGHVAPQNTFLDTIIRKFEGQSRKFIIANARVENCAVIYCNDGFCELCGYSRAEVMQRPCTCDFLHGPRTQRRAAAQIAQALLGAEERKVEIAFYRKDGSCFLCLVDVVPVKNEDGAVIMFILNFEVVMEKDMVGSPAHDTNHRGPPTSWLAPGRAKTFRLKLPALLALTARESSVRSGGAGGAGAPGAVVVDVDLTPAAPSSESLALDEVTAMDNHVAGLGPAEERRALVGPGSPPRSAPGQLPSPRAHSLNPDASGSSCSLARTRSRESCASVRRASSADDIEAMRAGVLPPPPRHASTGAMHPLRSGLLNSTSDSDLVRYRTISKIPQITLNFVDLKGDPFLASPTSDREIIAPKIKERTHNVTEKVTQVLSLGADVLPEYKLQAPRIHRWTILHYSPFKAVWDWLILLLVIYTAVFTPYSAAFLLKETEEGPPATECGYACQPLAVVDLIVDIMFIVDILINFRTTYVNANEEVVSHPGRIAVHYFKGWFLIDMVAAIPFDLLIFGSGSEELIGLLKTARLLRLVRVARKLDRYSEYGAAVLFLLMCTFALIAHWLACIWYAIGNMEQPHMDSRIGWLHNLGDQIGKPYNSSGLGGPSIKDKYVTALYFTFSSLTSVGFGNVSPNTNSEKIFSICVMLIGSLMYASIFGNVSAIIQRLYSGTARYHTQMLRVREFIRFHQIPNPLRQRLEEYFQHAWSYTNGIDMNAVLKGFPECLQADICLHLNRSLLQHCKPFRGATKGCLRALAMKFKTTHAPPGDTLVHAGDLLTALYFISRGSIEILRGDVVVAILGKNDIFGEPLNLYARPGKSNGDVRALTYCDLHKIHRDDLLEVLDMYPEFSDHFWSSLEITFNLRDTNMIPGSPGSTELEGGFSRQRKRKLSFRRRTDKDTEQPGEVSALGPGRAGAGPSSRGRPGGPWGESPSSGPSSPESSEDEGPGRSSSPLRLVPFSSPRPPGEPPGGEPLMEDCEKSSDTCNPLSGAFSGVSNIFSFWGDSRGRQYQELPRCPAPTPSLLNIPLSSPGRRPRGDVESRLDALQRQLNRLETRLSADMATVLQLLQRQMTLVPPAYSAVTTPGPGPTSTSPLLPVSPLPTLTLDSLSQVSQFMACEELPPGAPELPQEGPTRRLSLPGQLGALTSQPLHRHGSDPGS

[12] = Plasma protein binding, human plasma; type: in vitro ADME; conditions: 37°C, 3 min, 10 kDa ultrafiltration, Gd by ICP-OES, n = 4
Procedure, shortened: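 Test compound at 50, 80 or 110 μM was incubated with human, dog or rat plasma (alongside HSA 40 mg/mL and PBS) at 37°C for 3 min. Mixtures were kept overnight and centrifuged to remove insolubles. Gd was measured by ICP-OES, and the binding ratio was taken as bound over total concentration.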

[13] = biological target: CNR2 (Homo sapiens, UniProt P34972); assay: SAFETYscan E/IC50 assay, CNR2; type: biochemical; conditions: concentration range 0.005 to 100 μM
Chain of CNR2 (P34972 whole entry): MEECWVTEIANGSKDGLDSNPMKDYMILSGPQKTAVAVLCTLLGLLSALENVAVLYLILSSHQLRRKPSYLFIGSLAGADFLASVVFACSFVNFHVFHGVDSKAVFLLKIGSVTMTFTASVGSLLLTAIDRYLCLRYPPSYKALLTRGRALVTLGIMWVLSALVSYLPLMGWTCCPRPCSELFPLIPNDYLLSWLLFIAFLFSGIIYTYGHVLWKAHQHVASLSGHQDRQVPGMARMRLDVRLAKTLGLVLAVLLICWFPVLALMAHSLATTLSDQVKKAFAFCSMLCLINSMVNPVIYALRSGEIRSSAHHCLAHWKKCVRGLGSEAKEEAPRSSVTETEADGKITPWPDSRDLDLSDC
Procedure, shortened: as §1

[14] = biological target: OCT2 (Homo sapiens, UniProt O15244); assay: OCT2 inhibition, HEK293 cells; type: in vitro ADME; conditions: 1, 5, 10, 50, and 100 μM
Chain of OCT2 (O15244 whole entry): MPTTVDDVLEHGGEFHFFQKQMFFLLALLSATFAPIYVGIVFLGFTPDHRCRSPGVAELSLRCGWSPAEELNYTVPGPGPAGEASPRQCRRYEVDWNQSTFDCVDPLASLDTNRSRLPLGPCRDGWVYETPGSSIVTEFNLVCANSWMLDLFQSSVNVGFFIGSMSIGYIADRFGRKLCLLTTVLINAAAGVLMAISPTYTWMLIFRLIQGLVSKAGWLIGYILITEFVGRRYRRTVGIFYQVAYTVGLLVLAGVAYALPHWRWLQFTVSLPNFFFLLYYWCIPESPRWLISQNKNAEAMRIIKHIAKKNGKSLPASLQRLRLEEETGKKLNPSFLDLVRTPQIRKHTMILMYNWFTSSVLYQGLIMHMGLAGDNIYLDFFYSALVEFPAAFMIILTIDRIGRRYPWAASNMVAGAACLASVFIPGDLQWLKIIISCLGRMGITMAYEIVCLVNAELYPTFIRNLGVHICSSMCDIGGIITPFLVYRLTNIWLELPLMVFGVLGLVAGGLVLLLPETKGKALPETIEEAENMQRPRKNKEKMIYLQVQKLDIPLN

[15] = system: LNCaP human prostate tumors; assay: Contrast-enhanced MRI of LNCaP prostate tumor xenografts in rats; type: in vivo, rat; conditions: 3 T, n = 3
Procedure, shortened: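 Male rats carried subcutaneous flank xenografts of 4 × 10⁶ PC3 or 8 × 10⁶ LNCaP cells in Matrigel-PBS (1:1) and were imaged once tumours exceeded 100 mm³. Scans used 1 mm slices, 2 averages and a 128 × 128 matrix. The same tumour-bearing rats were reused across agents and doses, with a clinical Gd agent at 0.1 mmol Gd/kg as comparator.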

[16] = Pharmacokinetics in SD rats; type: in vivo, rat; conditions: for AUC: AUC 0-4h; for AUC / AUCINF / C0 / Cl / MRT / T1/2 / Vz: Gd by ICP-MS, NCA, n = 3
Procedure, shortened: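 SD rats (3/sex) received a single IV dose of 0.04, 0.1 or 0.2 mmol/kg. Jugular blood was drawn predose and at 2, 5, 10, 15, 30 and 45 min and 1, 2, 3 and 4 h. Parameters were derived by noncompartmental analysis.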

[17] = biological target: MDR1 (Homo sapiens, UniProt P08183); assay: MDR1 inhibition, membrane vesicles; type: in vitro ADME; conditions: 1, 5, 10, 50, and 100 μM
[18] = SD rat ♀, 0.04 mmol/kg single IV
[19] = SD rat ♀, 0.1 mmol/kg single IV
[20] = SD rat ♀, 0.2 mmol/kg single IV
[21] = SD rat ♂, 0.04 mmol/kg single IV
[22] = SD rat ♂, 0.1 mmol/kg single IV
[23] = SD rat ♂, 0.2 mmol/kg single IV

In the case of ZD2-N3-Gd(HP-DO3A) [MT218], the inhibition rate [1] was 24.25%, the “incidence of micronuclei vs vehicle control” value [2] was “no significant increase” and the “ratio of polychromatic erythrocytes to total erythrocytes” value [2] was “no significant decrease”. For the same substance, the “inhibition of OATP1B3 transporter activity” value [3] was “no inhibition potential”, the “remaining MT218” value [4] was 67.5% and the “remaining MT218” value [5] was 82.9%. For the same substance, the “average remaining percentage of intact MT218” value (shortened to “average remaining percentage”) ([6]; 1 h) was 83.47%, the “average remaining percentage” value ([6]; 3 h) was 48.79% and the “average remaining percentage” value ([6]; 6 h) was 12.87%. For the same substance, the “average remaining percentage” value ([6]; 28 h) was 5.21%, the “average remaining percentage” value ([6]; 48 h) was 3.97% and the “enzymatic degradation half-life (t1/2)” value [6] was 158 min. The “inhibition of CYP2C19 activity” value [7] was “did not inhibit”, the “remaining MT218” value [8] was 41.0% and the “inhibition of OAT1 transporter activity” value [9] was “no inhibition potential”. For the same substance, the inhibition rate [10] was 11.08%, the “average inhibition of the hERG currents” value ([11]; 30.69 μM) was 36.87% ± 6.93% and the “average inhibition of the hERG currents” value ([11]; 103.54 μM) was 52.19% ± 0.82%. For the same substance, the “binding ratio to plasma proteins” value ([12]; 50 μM) was 47.31%, the “binding ratio to plasma proteins” value ([12]; 80 μM) was 45.15% and the “binding ratio to plasma proteins” value ([12]; 110 μM) was 40.50%. For the same substance, the inhibition rate [13] was 12.4%, the “inhibition of OCT2 transporter activity” value [14] was “no inhibition potential” and the CNR ([15]; 0.02 mmol/kg IV) was 0.88 ± 0.06. The CNR ([15]; 0.04 mmol/kg IV) was 1.13 ± 0.38, the AUC [16, 18] was 10940 ng·h/mL and the AUC [16, 19] was 27840 ng·h/mL. It also gave an AUC [16, 20] of 58600 ng·h/mL, an AUC [16, 21] of 11080 ng·h/mL and an AUC [16, 22] of 28860 ng·h/mL. For the same substance, the AUC [16, 23] was 53170 ng·h/mL, the “AUC Ratio” value ([16]; AUC(dose)/AUC(low dose), SD rat ♀, 0.04 mmol/kg) was 1 and the “AUC Ratio” value ([16]; AUC(dose)/AUC(low dose), SD rat ♂, 0.04 mmol/kg) was 1. The “AUC Ratio” value ([16]; AUC(high dose)/AUC(low dose), SD rat ♀, 0.2 mmol/kg) was 5.36, the “AUC Ratio” value ([16]; AUC(high dose)/AUC(low dose), SD rat ♂, 0.2 mmol/kg) was 4.80 and the “AUC Ratio” value ([16]; AUC(middle dose)/AUC(low dose), SD rat ♀, 0.1 mmol/kg) was 2.55. For the same substance, the “AUC Ratio” value ([16]; AUC(middle dose)/AUC(low dose), SD rat ♂, 0.1 mmol/kg) was 2.61, the AUCINF [16, 18] was 11130 ng·h/mL and the C0 [16, 18] was 75.09 µg/mL. For the same substance, the Cl [16, 18] was 9.4683 mL/min/kg, the MRT [16, 18] was 17.4 min and the T1/2 [16, 18] was 16.8 min. For the same substance, the Vz [16, 18] was 0.22422 L/kg, the AUCINF [16, 19] was 28020 ng·h/mL and the C0 [16, 19] was 158.07 µg/mL. It also gave a Cl [16, 19] of 9.5898 mL/min/kg, an MRT [16, 19] of 20.4 min and a T1/2 [16, 19] of 19.2 min. It also gave a Vz [16, 19] of 0.27335 L/kg, an AUCINF [16, 20] of 58710 ng·h/mL and a C0 [16, 20] of 209.22 µg/mL. For the same substance, the Cl [16, 20] was 9.2098 mL/min/kg, the MRT [16, 20] was 25.8 min and the T1/2 [16, 20] was 19.2 min. It also gave a Vz [16, 20] of 0.2564 L/kg, an AUCINF [16, 21] of 11180 ng·h/mL and a C0 [16, 21] of 49.09 µg/mL. The Cl [16, 21] was 9.6403 mL/min/kg, the MRT [16, 21] was 22.2 min and the T1/2 [16, 21] was 18 min. For the same substance, the Vz [16, 21] was 0.24309 L/kg, the AUCINF [16, 22] was 29010 ng·h/mL and the C0 [16, 22] was 115.85 µg/mL. It also gave a Cl [16, 22] of 9.172 mL/min/kg, an MRT [16, 22] of 24 min and a T1/2 [16, 22] of 18.6 min. It also gave a Vz [16, 22] of 0.24018 L/kg, an AUCINF [16, 23] of 53230 ng·h/mL and a C0 [16, 23] of 248.60 µg/mL. For the same substance, the Cl [16, 23] was 9.855 mL/min/kg, the MRT [16, 23] was 22.2 min and the T1/2 [16, 23] was 18 min. For the same substance, the Vz [16, 23] was 0.25524 L/kg, the “mean plasma elimination half-life (t1/2)” value ([16]; rats, 0.1 mmol/kg IV) was 18.6 min and the “inhibition of MDR1 transporter activity” value [17] was “no inhibition potential”.
